Reference: ChEMBL document CHEMBL2440077, “Synthesis and antiprotozoal activity of dicationic 2,6-diphenylpyrazines and aza-analogues” (Bioorg Med Chem, 2013)
pIC50: −log10 of the molar value. Calls of active or inactive are those of the source. No cut-off for these calls is given here.

How the values were obtained:
[1] = system: Trypanosoma brucei brucei; test: Antitrypanosomal activity against Trypanosoma brucei brucei GVR35 infected in NMRI mouse assessed as mouse survival at 100 mg/kg, po administered on day 21 post infection for 5 days measured up to 180 days; format: functional
How it was run: (§1)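 Oral dosing in the T. b. brucei GVR35 second-stage (CNS) mouse model, daily for 5 or 10 days. Cure means survival for more than 180 days after infection with no parasitemia relapse. Mean survival days are computed across mice with and without relapse.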

[2] = system: Trypanosoma brucei brucei; test: Antitrypanosomal activity against Trypanosoma brucei brucei GVR35 infected in NMRI mouse assessed as cured animal at 100 mg/kg, po administered on day 21 post infection for 5 days measured up to 180 days; format: functional, organism-based; set-up: dose 100 mg/kg
How it was run: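 Second-stage CNS model, oral dosing. A cure is survival beyond 180 days after infection without parasitemia relapse. Mean survival days are computed from mice with and without relapse. Reference diamidine control given once at 40 mg/kg ip.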

[3] = system: Trypanosoma brucei rhodesiense; test: Antitrypanosomal activity against Trypanosoma brucei rhodesiense STIB900 infected in NMRI mouse assessed as cured animal at 10 mg/kg, ip administered on day 3 post infection for 4 days measured up to 60 days; format: functional, organism-based; set-up: dose 10 mg/kg
How it was run: (§2)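 Acute-stage mouse model: compound dosed daily for 4 days. A cure is a mouse surviving parasite-free for 60 days. Average days of survival also recorded.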

[4] = system: Liver; test: Half life in mouse liver microsomes by UV-HPLC analysis; format: ADME, Microsome
How it was run: (§3)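 Substrate at 10 μM with 0.5 mg/ml pooled human or mouse liver microsomes, 0.5% DMSO, in 100 mM phosphate pH 7.4 with 3.3 mM MgCl2. After 5-min pre-equilibration at 37°C, 1 mM β-NADPH is added; triplicates.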

[5] = system: Liver microsomes; test: Half life in human liver microsomes by UV-HPLC analysis; format: ADME, Microsome; how it was run: as §3
[6] = system: Trypanosoma brucei rhodesiense; test: Antitrypanosomal activity against Trypanosoma brucei rhodesiense STIB900 infected in NMRI mouse assessed as mouse survival at 5 mg/kg, ip administered on day 3 post infection for 4 days measured up to 60 days; format: functional; details: route intraperitoneal
[7] = system: Trypanosoma brucei rhodesiense; test: Antitrypanosomal activity against Trypanosoma brucei rhodesiense STIB900 infected in NMRI mouse assessed as cured animal at 5 mg/kg, ip administered on day 3 post infection for 4 days measured up to 60 days; format: functional, organism-based; set-up: dose 5 mg/kg; how it was run: as §2
[8] = system: L6; test: Cytotoxicity against rat L6 cells assessed as cell viability after 70 hrs by Alamar blue assay; format: cell-based; details: L6, 70 h
[9] = system: Trypanosoma brucei rhodesiense; test: Antitrypanosomal activity against Trypanosoma brucei rhodesiense STIB900 assessed as parasite growth inhibition after 70 hrs by Alamar blue assay; format: functional, organism-based; details: STIB900, 70 h
[10] = system: Plasmodium falciparum; test: Antiplasmodial activity against Plasmodium falciparum K1 assessed as [3H]-hypoxanthine incorporation after 48 hrs by liquid scintillation counting analysis; format: functional, organism-based
[11] = system: Trypanosoma brucei brucei; test: Antitrypanosomal activity against Trypanosoma brucei brucei GVR35 infected in NMRI mouse assessed as mouse survival at 100 mg/kg, po administered on day 21 post infection for 10 days measured up to 180 days; format: functional; how it was run: as §1
[12] = system: Liver; test: Half life in Swiss Webster mouse liver S9 fraction by UV-HPLC analysis; format: ADME, subcellular
[13] = system: Trypanosoma brucei rhodesiense; test: Antitrypanosomal activity against Trypanosoma brucei rhodesiense STIB900 infected in NMRI mouse assessed as mouse survival at 20 mg/kg, ip administered on day 3 post infection for 4 days measured up to 60 days; format: functional; details: route intraperitoneal
[14] = system: Trypanosoma brucei rhodesiense; test: Antitrypanosomal activity against Trypanosoma brucei rhodesiense STIB900 infected in NMRI mouse assessed as cured animal at 20 mg/kg, ip administered on day 3 post infection for 4 days measured up to 60 days; format: functional, organism-based; set-up: dose 20 mg/kg; how it was run: as §2
[15] = system: Plasmodium falciparum; test: Potency index, ratio of pentamidine IC50 to compound IC50 for Plasmodium falciparum K1; format: functional
[16] = system: Trypanosoma brucei rhodesiense; test: Antitrypanosomal activity against Trypanosoma brucei rhodesiense STIB900 infected in NMRI mouse assessed as mouse survival at 100 mg/kg, ip administered on day 3 post infection for 4 days measured up to 60 days; format: functional; details: route intraperitoneal
[17] = system: Trypanosoma brucei rhodesiense; test: Antitrypanosomal activity against Trypanosoma brucei rhodesiense STIB900 infected in NMRI mouse assessed as cured animal at 100 mg/kg, ip administered on day 3 post infection for 4 days measured up to 60 days; format: functional, organism-based; set-up: dose 100 mg/kg; how it was run: as §2

SMILES | Survival [6] | pIC50 [8] | pIC50 [9] | pIC50 [10] | other results
CO/N=C(\N)c1ccc(-c2ccc(-c3ccc(/C(N)=N/OC)cn3)o2)nc1 | – | – | – | – | MSD [1]: >180 days; Activity [2]: Active
CONC(=N)c1ccc(-c2ccc(-c3ccc(C(=N)NOC)cc3)o2)cc1 [PAFURAMIDINE] | – | – | – | – | MSD [1]: >167.8 days; Activity [3]: Active; t1/2 [4]: 150 min; t1/2 [5]: 6.8 min
N=C(N)c1ccc(-c2cnc(-c3ccc(C(=N)N)cc3)cn2)cc1 | 36.5 days | – | – | – | Activity [7]: inactive
CO/N=C(\N)c1ccc(-c2cncc(-c3ccc(/C(N)=N\OC)cc3)n2)cn1 | – | < 3.73 | 3.71 | 6.34 | t1/2 [4]: 35 min; t1/2 [5]: 6.5 min
CO/N=C(\N)c1ccc(-c2cncc(-c3ccc(/C(N)=N\OC)cc3)n2)cc1 | – | 4.23 | 4.72 | 6.39 | MSD [11]: >180 days; MSD [1]: >173.8 days; t1/2 [4]: 26 min; t1/2 [5]: 8.6 min
N/C(=N\O)c1ccc(-c2cncc(-c3ccc(/C(N)=N/O)cn3)n2)nc1 | – | < 3.71 | 4.04 | 5.15 | t1/2 [12]: 20 min
N=C(N)c1ccc(-c2ccc(-c3ccc(C(=N)N)cn3)o2)nc1 | >49.5 days | 4.08 | – | – | Survival [13]: >60 days; Activity [14]: Active
Cc1cc(C(=N)N)ccc1-c1cncc(-c2ccc(C(=N)N)cc2C)n1 | – | 3.93 | 6.34 | 6.49 | –
CO/N=C(\N)c1ccc(-c2cncc(-c3ccc(/C(N)=N\OC)nc3)n2)cn1 | – | < 3.67 | 5.10 | 6.48 | t1/2 [4]: 59 min; t1/2 [5]: 14 min
N=C(N)c1ccc(-c2ccc(-c3ccc(C(=N)N)cc3)o2)cc1 [FURAMIDINE] | >46 days | – | – | – | Survival [13]: >57.75 days
N=C(N)c1ccc(-c2ccc(-c3ccc(C(=N)N)cn3)o2)cc1 | >54.5 days | – | – | – | Survival [13]: >60 days; Activity [14]: Active
N=C(N)c1ccc(-c2cncc(-c3ccc(C(=N)N)nc3)n2)cn1 | >36.5 days | 4.61 | 8.32 | 7.07 | –
N/C(=N\O)c1ccc(-c2cncc(-c3ccc(/C(N)=N\O)nc3)n2)cn1 | – | < 3.72 | 4.02 | 6.11 | MSD [1]: 95.2 days; Activity [2]: inactive; t1/2 [12]: 51 min
N=C(N)c1ccc(-c2cncc(-c3ccc(C(=N)N)cc3F)n2)c(F)c1 | >41 days | 4.53 | 7.57 | – | Activity [7]: inactive
CO/N=C(\N)c1ccc(-c2ccc(-c3ccc(/C(N)=N/OC)cn3)o2)cc1 | – | – | – | – | MSD [1]: >180 days; Activity [2]: Active
N/C(=N\O)c1ccc(-c2cncc(-c3ccc(/C(N)=N/O)cn3)n2)cc1 | – | 4.61 | 5.11 | 5.08 | t1/2 [12]: 30 min
N=C(N)c1ccc(-c2cncc(-c3ccc(C(=N)N)cc3)n2)cc1 | >53.5 days | 4.09 | 8.24 | 8.00 | Ratio IC50 [15]: 5
N/C(=N\O)c1ccc(-c2cncc(-c3ccc(/C(N)=N/O)nc3)n2)cc1 | – | 5.30 | 4.97 | 6.34 | t1/2 [12]: 36 min
N=C(N)c1ccc(-c2cncc(-c3ccc(C(=N)N)cn3)n2)nc1 | >53.75 days | 3.86 | 7.43 | 7.51 | –
N/C(=N\O)c1ccc(-c2cncc(-c3ccc(/C(N)=N/O)cc3)n2)cc1 | – | 5.54 | 5.10 | 6.06 | MSD [1]: 69 days; Activity [2]: inactive; Activity [3]: inactive; t1/2 [12]: 1.9 min
N=C(NO)c1ccc(-c2ccc(-c3ccc(/C(N)=N\O)cc3)o2)cc1 | – | – | – | – | Survival [16]: 50 days; Activity [17]: inactive; t1/2 [12]: 29 min
CO/N=C(\N)c1ccc(-c2cncc(-c3ccc(/C(N)=N\OC)cn3)n2)nc1 | – | 4.70 | 3.92 | 5.13 | MSD [1]: 67.2 days; Activity [2]: inactive; t1/2 [4]: 200 min; t1/2 [5]: 70 min
N=C(N)c1ccc(-c2cncc(-c3ccc(C(=N)N)nc3)n2)cc1 | >60 days | 4.47 | 8.22 | 8.00 | –
N=C(N)c1ccc(-c2cncc(-c3ccc(C(=N)N)cn3)n2)cc1 | >60 days | 3.93 | 7.85 | 7.28 | Activity [7]: Active
CO/N=C(\N)c1ccc(-c2cncc(-c3ccc(/C(N)=N\OC)cc3)n2)nc1 | – | < 3.74 | 4.60 | 5.25 | t1/2 [4]: 210 min; t1/2 [5]: 7.6 min
